Laboratory results taken from ChEMBL document CHEMBL2163192, “N,N-Dimethyl-[9-(arylsulfonyl)-2,3,4,9-tetrahydro-1H-carbazol-3-yl]amines as novel, potent and selective 5-HT₆ receptor antagonists” (Bioorg Med Chem Lett, 2012).
One block for each compound: values may come before it.

Experiments:
[1] = target: T1, 5-hydroxytryptamine receptor 6 (Homo sapiens, UniProt P50406); assay: Binding affinity to human 5-HT6 receptor
Procedure, shortened: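 Radioligand binding assay at human 5-HT6 receptor; Ki values determined in triplicate.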

[2] = target: T1, 5-hydroxytryptamine receptor 6; assay: Displacement of [3H]LSD from human cloned 5-HT6 receptor expressed in HEK293 cells; assay type: cell-based
[3] = target: T2, Alpha-1B adrenergic receptor (Homo sapiens) (UniProt P35368); assay: Inhibition of alpha1B adrenergic receptor at 10 uM
T2 sequence (whole entry): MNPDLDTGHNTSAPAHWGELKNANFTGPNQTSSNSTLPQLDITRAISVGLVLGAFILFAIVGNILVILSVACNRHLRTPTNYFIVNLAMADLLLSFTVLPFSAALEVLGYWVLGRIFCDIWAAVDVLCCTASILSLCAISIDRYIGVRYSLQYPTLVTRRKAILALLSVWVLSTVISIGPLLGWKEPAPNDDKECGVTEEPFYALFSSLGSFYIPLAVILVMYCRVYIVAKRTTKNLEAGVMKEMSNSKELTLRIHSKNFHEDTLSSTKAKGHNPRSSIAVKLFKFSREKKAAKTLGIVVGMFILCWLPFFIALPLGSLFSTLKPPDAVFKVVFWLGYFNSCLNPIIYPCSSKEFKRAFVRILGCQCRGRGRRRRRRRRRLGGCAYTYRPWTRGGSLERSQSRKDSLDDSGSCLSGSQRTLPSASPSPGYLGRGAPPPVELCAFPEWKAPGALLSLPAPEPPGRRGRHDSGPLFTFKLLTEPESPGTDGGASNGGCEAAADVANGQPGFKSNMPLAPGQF
Procedure, shortened: (§1)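 In-house selectivity panel of related receptors and transporters; each compound tested at 1 μM and 10 μM; percent inhibition determined in duplicate and the mean of the two reported.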

[4] = target: 5-hydroxytryptamine receptor 2A (Homo sapiens) (UniProt P28223); assay: Inhibition of 5-HT2A receptor at 10 uM; procedure, shortened: as §1
[5] = target: Histamine H3 receptor (Homo sapiens) (UniProt Q9Y5N1); assay: Inhibition of histamine H3 receptor at 10 uM; procedure, shortened: as §1
CYP2C19 = CYP2C19 (Homo sapiens, UniProt P33261); assay: Inhibition of human CYP2C19 at 3 uM; assay type: ADME
Procedure, shortened: (§2)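 Isoform-selective inhibition assays using heterologously expressed human CYP enzymes; compounds tested at 3 μM; percent inhibition reported.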

[6] = target: Sodium-dependent dopamine transporter (Homo sapiens) (UniProt Q01959); assay: Inhibition of DAT at 10 uM; procedure, shortened: as §1
[7] = target: Histamine H3 receptor (Homo sapiens) (UniProt Q9Y5N1); assay: Inhibition of histamine H3 receptor at 1 uM; procedure, shortened: as §1
[8] = target: T3, 5-hydroxytryptamine receptor 1A (Homo sapiens) (UniProt P08908); assay: Inhibition of 5-HT1A receptor at 1 uM; procedure, shortened: as §1
T3 sequence (whole entry): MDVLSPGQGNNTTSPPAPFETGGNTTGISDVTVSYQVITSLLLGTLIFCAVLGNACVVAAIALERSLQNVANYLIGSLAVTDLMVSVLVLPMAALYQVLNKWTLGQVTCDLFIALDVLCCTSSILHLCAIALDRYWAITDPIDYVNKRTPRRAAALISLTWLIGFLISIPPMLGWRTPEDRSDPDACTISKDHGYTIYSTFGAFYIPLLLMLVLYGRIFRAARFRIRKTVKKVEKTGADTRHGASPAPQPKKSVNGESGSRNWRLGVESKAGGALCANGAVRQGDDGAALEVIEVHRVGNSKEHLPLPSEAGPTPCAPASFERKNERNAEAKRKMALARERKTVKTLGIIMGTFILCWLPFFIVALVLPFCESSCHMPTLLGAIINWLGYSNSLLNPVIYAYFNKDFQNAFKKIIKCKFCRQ

[9] = target: Sodium-dependent serotonin transporter (Homo sapiens) (UniProt P31645); assay: Inhibition of SERT at 10 uM; procedure, shortened: as §1
[10] = target: T1, 5-hydroxytryptamine receptor 6; assay: Antagonist activity at human recombinant 5-HT6 receptor expressed in CHO cells assessed as inhibition of 5-HT-stimulated cAMP accumulation after 4 hrs by luciferase reporter gene assay; assay type: functional, cell-based
Procedure, shortened: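 Cell-based, non-radioactive reporter gene assay measuring antagonism of 5-HT-stimulated cAMP formation at human 5-HT6 receptor; IC50 and Kb values determined in duplicate.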

[11] = target: T2, Alpha-1B adrenergic receptor (Homo sapiens); assay: Inhibition of alpha1B adrenergic receptor at 1 uM; procedure, shortened: as §1
[12] = target: D(2) dopamine receptor (Homo sapiens) (UniProt P14416); assay: Inhibition of dopamine D2 receptor at 10 uM; procedure, shortened: as §1
[13] = target: 5-hydroxytryptamine receptor 2A (Homo sapiens) (UniProt P28223); assay: Inhibition of 5-HT2A receptor at 1 uM; procedure, shortened: as §1
[14] = target: T3, 5-hydroxytryptamine receptor 1A (Homo sapiens); assay: Inhibition of 5-HT1A receptor at 10 uM; procedure, shortened: as §1
CYP2D6 = CYP2D6 (Homo sapiens, UniProt P10635); assay: Inhibition of human CYP2D6 at 3 uM; assay type: ADME; procedure, shortened: as §2
[15] = target: Sodium-dependent serotonin transporter (Homo sapiens) (UniProt P31645); assay: Inhibition of SERT at 1 uM; procedure, shortened: as §1
[16] = target: D(2) dopamine receptor (Homo sapiens) (UniProt P14416); assay: Inhibition of dopamine D2 receptor at 1 uM; procedure, shortened: as §1
CYP3A4 = CYP3A4 (Homo sapiens, UniProt P08684); assay: Inhibition of human CYP3A4 at 3 uM; assay type: ADME; procedure, shortened: as §2
[17] = target: Histamine H4 receptor (Homo sapiens) (UniProt Q9H3N8); assay: Inhibition of histamine H4 receptor at 10 uM; procedure, shortened: as §1
[18] = target: Sodium-dependent dopamine transporter (Homo sapiens) (UniProt Q01959); assay: Inhibition of DAT at 1 uM; procedure, shortened: as §1
[19] = target: Histamine H4 receptor (Homo sapiens) (UniProt Q9H3N8); assay: Inhibition of histamine H4 receptor at 1 uM; procedure, shortened: as §1
[20] = Drug metabolism in rat liver microsomes; assay type: ADME, Microsome; settings: read-out: Drug metabolism
[21] = Drug metabolism in human liver microsomes; assay type: ADME, Microsome; settings: read-out: Drug metabolism

T1 sequence (P50406 whole entry): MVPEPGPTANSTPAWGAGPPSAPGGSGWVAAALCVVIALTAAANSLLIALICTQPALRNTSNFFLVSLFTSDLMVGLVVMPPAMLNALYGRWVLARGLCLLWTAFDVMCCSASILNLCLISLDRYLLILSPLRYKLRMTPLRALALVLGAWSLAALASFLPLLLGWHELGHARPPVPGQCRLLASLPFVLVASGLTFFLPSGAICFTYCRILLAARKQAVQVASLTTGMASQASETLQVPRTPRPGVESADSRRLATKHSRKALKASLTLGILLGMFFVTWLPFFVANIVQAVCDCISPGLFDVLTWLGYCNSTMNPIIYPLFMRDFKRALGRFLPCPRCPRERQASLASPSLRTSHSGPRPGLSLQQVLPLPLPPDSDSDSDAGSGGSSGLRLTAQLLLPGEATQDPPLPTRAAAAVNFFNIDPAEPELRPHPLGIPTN
Chain of Sodium-dependent serotonin transporter (Homo sapiens) (P31645 whole entry, looked up): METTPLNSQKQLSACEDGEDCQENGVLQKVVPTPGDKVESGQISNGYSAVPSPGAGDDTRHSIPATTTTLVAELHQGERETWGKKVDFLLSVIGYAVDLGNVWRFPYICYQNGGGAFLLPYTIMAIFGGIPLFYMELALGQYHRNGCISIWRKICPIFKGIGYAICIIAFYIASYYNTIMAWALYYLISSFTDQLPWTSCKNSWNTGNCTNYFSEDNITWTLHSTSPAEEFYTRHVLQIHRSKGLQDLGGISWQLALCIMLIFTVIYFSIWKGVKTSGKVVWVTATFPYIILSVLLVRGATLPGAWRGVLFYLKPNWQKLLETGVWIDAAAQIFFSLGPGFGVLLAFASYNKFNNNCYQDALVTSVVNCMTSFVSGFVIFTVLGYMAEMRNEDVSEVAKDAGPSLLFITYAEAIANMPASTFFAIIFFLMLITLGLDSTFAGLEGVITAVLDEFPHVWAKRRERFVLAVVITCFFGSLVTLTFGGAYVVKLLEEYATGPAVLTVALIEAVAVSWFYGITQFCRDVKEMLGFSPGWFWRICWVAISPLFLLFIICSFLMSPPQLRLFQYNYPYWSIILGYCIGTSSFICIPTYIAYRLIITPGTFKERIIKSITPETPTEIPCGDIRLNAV
Chain of 5-hydroxytryptamine receptor 2A (Homo sapiens) (P28223 whole entry): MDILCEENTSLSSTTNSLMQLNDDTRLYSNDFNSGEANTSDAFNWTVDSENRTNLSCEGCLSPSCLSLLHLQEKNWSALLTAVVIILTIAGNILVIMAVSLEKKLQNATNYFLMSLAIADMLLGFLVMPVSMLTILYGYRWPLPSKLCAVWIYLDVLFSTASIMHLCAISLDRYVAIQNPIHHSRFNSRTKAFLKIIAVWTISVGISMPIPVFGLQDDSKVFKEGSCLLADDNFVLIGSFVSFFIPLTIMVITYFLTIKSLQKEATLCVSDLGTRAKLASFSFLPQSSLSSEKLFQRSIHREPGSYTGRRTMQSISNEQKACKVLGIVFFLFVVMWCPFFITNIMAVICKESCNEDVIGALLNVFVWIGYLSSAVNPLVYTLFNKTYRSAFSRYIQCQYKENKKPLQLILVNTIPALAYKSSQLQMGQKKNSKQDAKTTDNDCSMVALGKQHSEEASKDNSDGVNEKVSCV
Chain of D(2) dopamine receptor (Homo sapiens) (P14416 whole entry): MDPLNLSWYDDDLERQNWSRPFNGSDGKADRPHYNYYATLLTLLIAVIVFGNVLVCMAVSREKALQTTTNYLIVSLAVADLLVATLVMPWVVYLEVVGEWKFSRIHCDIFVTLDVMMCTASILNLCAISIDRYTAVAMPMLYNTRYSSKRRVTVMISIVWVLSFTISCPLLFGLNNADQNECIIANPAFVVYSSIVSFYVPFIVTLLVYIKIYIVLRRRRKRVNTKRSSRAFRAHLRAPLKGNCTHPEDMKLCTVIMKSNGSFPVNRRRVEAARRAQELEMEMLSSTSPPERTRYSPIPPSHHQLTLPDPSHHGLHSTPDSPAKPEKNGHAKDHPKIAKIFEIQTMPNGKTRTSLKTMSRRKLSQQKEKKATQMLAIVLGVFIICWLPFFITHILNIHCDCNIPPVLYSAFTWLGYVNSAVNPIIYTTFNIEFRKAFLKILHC
Chain of Histamine H3 receptor (Homo sapiens) (Q9Y5N1 whole entry): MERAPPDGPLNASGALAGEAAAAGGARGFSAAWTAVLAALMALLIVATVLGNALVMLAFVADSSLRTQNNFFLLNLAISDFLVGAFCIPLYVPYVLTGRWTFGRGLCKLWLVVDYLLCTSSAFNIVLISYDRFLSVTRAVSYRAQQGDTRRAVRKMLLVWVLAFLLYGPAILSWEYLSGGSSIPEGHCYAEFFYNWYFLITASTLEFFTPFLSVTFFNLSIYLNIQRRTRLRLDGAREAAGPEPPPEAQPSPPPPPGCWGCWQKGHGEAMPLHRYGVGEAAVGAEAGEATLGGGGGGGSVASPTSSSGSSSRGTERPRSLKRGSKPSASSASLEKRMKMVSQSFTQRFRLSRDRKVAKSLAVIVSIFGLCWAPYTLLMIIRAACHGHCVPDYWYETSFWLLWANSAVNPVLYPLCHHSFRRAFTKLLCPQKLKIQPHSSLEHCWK
Chain of Sodium-dependent dopamine transporter (Homo sapiens) (Q01959 whole entry): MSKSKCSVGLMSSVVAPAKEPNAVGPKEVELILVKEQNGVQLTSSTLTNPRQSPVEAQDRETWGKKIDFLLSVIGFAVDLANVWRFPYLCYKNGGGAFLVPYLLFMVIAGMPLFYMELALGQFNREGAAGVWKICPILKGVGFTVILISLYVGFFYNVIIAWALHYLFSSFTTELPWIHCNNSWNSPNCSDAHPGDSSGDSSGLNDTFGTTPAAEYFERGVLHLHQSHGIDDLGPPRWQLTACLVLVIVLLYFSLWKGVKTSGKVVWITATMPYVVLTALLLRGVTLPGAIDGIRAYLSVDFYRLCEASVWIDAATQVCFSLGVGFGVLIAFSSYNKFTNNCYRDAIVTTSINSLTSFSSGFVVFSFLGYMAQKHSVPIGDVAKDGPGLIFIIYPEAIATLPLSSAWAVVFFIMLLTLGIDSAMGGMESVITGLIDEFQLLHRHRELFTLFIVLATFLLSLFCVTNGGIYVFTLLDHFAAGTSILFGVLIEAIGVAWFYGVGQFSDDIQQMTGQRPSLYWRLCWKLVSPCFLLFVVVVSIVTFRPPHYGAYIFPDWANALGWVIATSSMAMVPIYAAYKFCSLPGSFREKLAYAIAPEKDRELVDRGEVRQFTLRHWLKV
Chain of CYP3A4 (P08684 whole entry): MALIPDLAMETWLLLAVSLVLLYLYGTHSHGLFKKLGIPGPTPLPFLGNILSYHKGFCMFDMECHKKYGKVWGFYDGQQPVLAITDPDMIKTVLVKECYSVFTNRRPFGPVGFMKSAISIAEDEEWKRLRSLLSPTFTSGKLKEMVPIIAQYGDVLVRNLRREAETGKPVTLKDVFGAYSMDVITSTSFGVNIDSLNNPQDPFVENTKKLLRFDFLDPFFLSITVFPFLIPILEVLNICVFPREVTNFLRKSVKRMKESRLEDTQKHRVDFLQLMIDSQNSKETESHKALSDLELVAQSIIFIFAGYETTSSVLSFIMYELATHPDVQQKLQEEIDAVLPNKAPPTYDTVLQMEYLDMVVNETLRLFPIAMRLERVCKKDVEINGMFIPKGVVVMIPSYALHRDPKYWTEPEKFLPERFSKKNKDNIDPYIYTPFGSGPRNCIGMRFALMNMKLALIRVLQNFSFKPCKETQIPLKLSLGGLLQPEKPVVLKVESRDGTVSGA
Chain of CYP2C19 (P33261 whole entry, canonical isoform): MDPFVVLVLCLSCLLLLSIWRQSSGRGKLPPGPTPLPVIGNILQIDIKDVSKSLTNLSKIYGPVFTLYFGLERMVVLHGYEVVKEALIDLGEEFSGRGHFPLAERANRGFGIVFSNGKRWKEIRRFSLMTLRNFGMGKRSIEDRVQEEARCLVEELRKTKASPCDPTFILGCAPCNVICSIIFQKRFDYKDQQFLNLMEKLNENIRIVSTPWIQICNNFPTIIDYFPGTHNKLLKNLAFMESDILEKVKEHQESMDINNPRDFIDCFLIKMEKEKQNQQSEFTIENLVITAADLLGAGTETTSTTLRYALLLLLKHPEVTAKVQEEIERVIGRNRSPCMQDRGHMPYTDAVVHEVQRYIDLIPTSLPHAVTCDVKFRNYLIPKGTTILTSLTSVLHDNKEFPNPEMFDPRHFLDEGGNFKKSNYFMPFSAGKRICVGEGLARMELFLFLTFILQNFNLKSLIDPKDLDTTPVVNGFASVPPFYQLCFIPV
Chain of CYP2D6 (P10635 whole entry): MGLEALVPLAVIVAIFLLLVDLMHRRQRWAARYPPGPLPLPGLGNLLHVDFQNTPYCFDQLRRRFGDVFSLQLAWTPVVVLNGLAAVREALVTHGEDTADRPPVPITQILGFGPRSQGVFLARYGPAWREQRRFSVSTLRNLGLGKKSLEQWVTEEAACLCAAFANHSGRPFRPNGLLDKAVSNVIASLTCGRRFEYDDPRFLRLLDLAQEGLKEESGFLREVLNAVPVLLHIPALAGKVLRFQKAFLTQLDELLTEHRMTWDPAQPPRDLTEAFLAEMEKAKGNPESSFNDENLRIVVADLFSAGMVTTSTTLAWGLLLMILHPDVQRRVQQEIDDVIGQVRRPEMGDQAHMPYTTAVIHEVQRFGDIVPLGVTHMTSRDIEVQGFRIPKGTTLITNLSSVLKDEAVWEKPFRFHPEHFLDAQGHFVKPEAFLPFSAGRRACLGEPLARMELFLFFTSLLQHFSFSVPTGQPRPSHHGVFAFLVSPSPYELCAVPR

SMILES: NC1Cc2cccc3c2c(cn3S(=O)(=O)c2ccccc2)C1 (configuration not stated)
Ki [1]: 1.6 nM

Ki [1]: 96 nM
SMILES: COc1ccc2c(c1)c(CCN(C)C)c1n2S(=O)(=O)c2ccccc2-1

Ki [2]: 19.8 nM
SMILES: COc1ccc(S(=O)(=O)n2c3c(c4cc(OC)ccc42)CC(N(C)C)CC3)cc1 (racemic)

Ki [2]: 73.4 nM
SMILES: NC1CCc2c(c3ccccc3n2S(=O)(=O)c2cccc(C(F)(F)F)c2)C1 (racemic)

Ki [2]: 39.1 nM
SMILES: COc1ccc2c(c1)c1c(n2S(=O)(=O)c2cccc(C(F)(F)F)c2)CCC(N)C1 (racemic)

SMILES: CN(C)C1CCc2c(c3ccccc3n2S(=O)(=O)c2ccccc2)C1 (racemic)
Ki [2]: 8.82 nM

inhibition [3]: 16.2%
inhibition [4]: 51.4%
inhibition [5]: 24.8%
inhibition at 3 µM (CYP2C19): 50%
inhibition [6]: 7.7%
inhibition [7]: 23.4%
inhibition [8]: 22.3%
inhibition [9]: 2.77%
IC50 [10]: 2060 nM
Kb [10]: 21.5 nM
Ki [2]: 1.83 nM
inhibition [11]: 4.22%
inhibition [12]: 67.4%
inhibition [13]: 15.2%
inhibition [14]: 43.9%
inhibition at 3 µM (CYP2D6): 50%
inhibition [15]: 0%
inhibition [16]: 16.4%
inhibition at 3 µM (CYP3A4): 10%
inhibition [17]: 3.85%
inhibition [18]: 0%
inhibition [19]: 0%
SMILES: CN(C)C1CCc2c(c3cc(Br)ccc3n2S(=O)(=O)c2ccccc2)C1 (racemic)

SMILES: CN(C)C1CCc2c(c3cc(Cl)ccc3n2S(=O)(=O)c2ccccc2)C1 (racemic)
Ki [2]: 16.1 nM

SMILES: CSc1ccc2c(c1)c1c(n2S(=O)(=O)c2ccccc2)CCC(N(C)C)C1 (racemic)
Ki [2]: 4.57 nM

Ki [2]: 7.95 nM
SMILES: CN(C)C1CCc2c(c3cc(F)cc(F)c3n2S(=O)(=O)c2ccccc2)C1 (racemic)

SMILES: CN(C)C1CCc2c(c3ccccc3n2S(=O)(=O)c2ccc(Br)cc2)C1 (racemic)
Ki [2]: 15.5 nM

Ki [2]: 41.1 nM
SMILES: CN(C)C1CCc2c(c3cc(Cl)ccc3n2S(=O)(=O)c2ccc(Br)cc2)C1 (racemic)

inhibition [3]: 7.92%
inhibition [4]: 35.2%
inhibition [5]: 39.9%
inhibition [6]: 7.21%
inhibition [7]: 11%
inhibition [8]: 29.9%
inhibition [9]: 1.49%
Ki [2]: 4.21 nM
inhibition [11]: 4.24%
inhibition [12]: 32.1%
inhibition [13]: 7.37%
inhibition [14]: 50.3%
inhibition [15]: 2.69%
inhibition [16]: 15.3%
inhibition [17]: 10.3%
inhibition [18]: 0%
inhibition [19]: 4.9%
SMILES: CN(C)C1CCc2c(c3ccccc3n2S(=O)(=O)c2cccc(Cl)c2)C1 (racemic)

Ki [2]: 5.01 nM
SMILES: CN(C)C1CCc2c(c3cc(F)ccc3n2S(=O)(=O)c2cccc(Cl)c2)C1 (racemic)

Ki [2]: 2.68 nM
SMILES: CSc1ccc2c(c1)c1c(n2S(=O)(=O)c2cccc(Cl)c2)CCC(N(C)C)C1 (racemic)

inhibition [3]: 8.72%
inhibition [4]: 19.6%
inhibition [5]: 49.1%
inhibition at 3 µM (CYP2C19): 50%
inhibition [6]: 24.8%
inhibition [7]: 26.8%
inhibition [8]: 44.5%
inhibition [9]: 20.7%
IC50 [10]: 1950 nM
Kb [10]: 20.4 nM
metabolised [20]: 72%
Ki [2]: 1.92 nM
inhibition [11]: 5.26%
inhibition [12]: 60.4%
inhibition [13]: 5.6%
inhibition [14]: 57.5%
metabolised [21]: 17%
inhibition at 3 µM (CYP2D6): 50%
inhibition [15]: 9.14%
inhibition [16]: 16.3%
inhibition at 3 µM (CYP3A4): 10%
inhibition [17]: 18%
inhibition [18]: 18.4%
inhibition [19]: 4.14%
SMILES: CN(C)C1CCc2c(c3ccccc3n2S(=O)(=O)c2cccc(C(F)(F)F)c2)C1 (racemic)

SMILES: CN(C)C1CCc2c(c3cc(Br)ccc3n2S(=O)(=O)c2cccc(C(F)(F)F)c2)C1 (racemic)
Ki [2]: 5.5 nM

Ki [2]: 12.2 nM
SMILES: CN(C)C1CCc2c(c3cc(Cl)ccc3n2S(=O)(=O)c2cccc(C(F)(F)F)c2)C1 (racemic)

Ki [2]: 3.71 nM
SMILES: COc1ccc2c(c1)c1c(n2S(=O)(=O)c2cccc(C(F)(F)F)c2)CCC(N(C)C)C1 (racemic)

Ki [2]: 2.85 nM
SMILES: CN(C)C1CCc2c(c3ccccc3n2S(=O)(=O)c2ccccc2Br)C1 (racemic)

Ki [2]: 8.13 nM
SMILES: CN(C)C1CCc2c(c3cc(Cl)ccc3n2S(=O)(=O)c2ccccc2Br)C1 (racemic)

Ki [2]: 5.02 nM
SMILES: CN(C)C1CCc2c(c3cc(F)ccc3n2S(=O)(=O)c2ccccc2Br)C1 (racemic)

SMILES: CN(C)C1CCc2c(c3ccccc3n2S(=O)(=O)c2ccccc2Cl)C1 (racemic)
Ki [2]: 9.15 nM

Ki [2]: 4.68 nM
SMILES: COc1ccc2c(c1)c1c(n2S(=O)(=O)c2ccccc2Cl)CCC(N(C)C)C1 (racemic)

SMILES: CN(C)C1CCc2c(c3ccccc3n2S(=O)(=O)c2ccccc2F)C1 (racemic)
Ki [2]: 10.4 nM

SMILES: COc1ccc2c(c1)c1c(n2S(=O)(=O)c2ccccc2F)CCC(N(C)C)C1 (racemic)
Ki [2]: 3.63 nM

SMILES: Cc1ccc(S(=O)(=O)n2c3c(c4ccccc42)CC(N(C)C)CC3)cc1 (racemic)
Ki [2]: 8.28 nM

SMILES: Cc1ccc(S(=O)(=O)n2c3c(c4cc(Cl)ccc42)CC(N(C)C)CC3)cc1 (racemic)
Ki [2]: 18.1 nM

SMILES: CC(C)c1ccc(S(=O)(=O)n2c3c(c4cc(Br)ccc42)CC(N(C)C)CC3)cc1 (racemic)
Ki [2]: 7.5 nM

SMILES: COc1ccc(S(=O)(=O)n2c3c(c4ccccc42)CC(N(C)C)CC3)cc1 (racemic)
Ki [2]: 20.4 nM

Ki [2]: 29 nM
SMILES: COc1ccc(S(=O)(=O)n2c3c(c4cc(Br)ccc42)CC(N(C)C)CC3)cc1 (racemic)

Ki [2]: 6.89 nM
SMILES: COc1ccc(S(=O)(=O)n2c3c(c4cc(SC)ccc42)CC(N(C)C)CC3)cc1 (racemic)

Ki [2]: 70.6 nM
SMILES: CN(C)C1CCc2c(c3cc(Br)ccc3n2S(=O)(=O)c2cc(C(F)(F)F)ccc2Cl)C1 (racemic)

Ki [2]: 61.2 nM
SMILES: CN(C)C1CCc2c(c3cc(Br)ccc3n2S(=O)(=O)c2ccc(F)c(F)c2F)C1 (racemic)

SMILES: CN(C)C1CCc2c(c3cc(Br)ccc3n2S(=O)(=O)c2ccc(F)c(F)c2)C1 (racemic)
Ki [2]: 29 nM

SMILES: CNC1CCc2c(c3ccccc3n2S(=O)(=O)c2cccc(C(F)(F)F)c2)C1 (racemic)
Ki [2]: 17.1 nM

Ki [2]: 13.1 nM
SMILES: CNC1CCc2c(c3cc(OC)ccc3n2S(=O)(=O)c2cccc(C(F)(F)F)c2)C1 (racemic)
